The compounds below were run against T1, Intracellular chorismate mutase (Mycobacterium tuberculosis) (UniProt P9WIC1) (assay: Inhibition of Mycobacterium tuberculosis chorismate mutase at 50 uM using chorismate substrate by spectrophotometry).
T1 sequence (whole entry): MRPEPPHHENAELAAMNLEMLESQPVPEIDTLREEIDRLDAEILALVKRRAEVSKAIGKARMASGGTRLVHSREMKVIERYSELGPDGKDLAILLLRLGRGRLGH
Summary of the method: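 His-tagged MtCM expressed in E. coli BL21(DE3) and purified by Ni-NTA. Started with 180 pmol enzyme, 5 min at 37 °C, stopped with 1 N HCl. Prephenate formation read at A274 against no-enzyme blanks. % inhibition = 100 − residual activity.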

First: CC(C)(C)OC(=O)N1CCc2c(sc3ncn(-c4ccccc4)c(=O)c23)C1
Second: CC(C)(C)OC(=O)N1CCc2c(sc3ncn(-c4cccc(C=O)c4)c(=O)c23)C1
The inhibition of the first is lower: 37.2% for the first, 49.9% for the second.

Going from `O=c1c2c3c(sc2ncn1-c1ccccc1)CNCC3` to `O=c1c2c3c(sc2ncn1-c1ccccc1)CCCC3`, the inhibition falls from 36.2% to 35.6%.

Going from `O=c1c2c3c(sc2ncn1-c1ccc2ccccc2c1)CCCC3` to `COc1cccc(-n2cnc3sc4c(c3c2=O)CCCC4)c1`, the inhibition rises from 33% to 47%.

Compared with `O=C(c1ccccc1I)N1CCc2c(sc3ncn(-c4ccccc4)c(=O)c23)C1`, `O=c1c2c3c(sc2ncn1-c1ccccc1)CCCCC3` is higher in inhibition: 12.6% for the first, 13% for the second.

Going from `O=c1c2c3c(sc2ncn1-c1ccc(F)cc1)CCCC3` to `O=c1c2c3c(sc2ncn1-c1ccc(F)cc1)CCCCC3`, the inhibition rises from 12.8% to 14.6%.

Going from `O=c1c2c3c(sc2ncn1-c1cccc(Cl)c1)CCCC3` to `O=Cc1cccc(-n2cnc3sc4c(c3c2=O)CCCC4)c1`, the inhibition rises from 42.5% to 45.3%.

`Cc1csc2ncn(-c3ccc(F)cc3)c(=O)c12` gave an inhibition of 17.7%.

The compounds below were run against T2, Intracellular chorismate mutase (Mycobacterium tuberculosis, UniProt P9WIC1) (assay: Inhibition of Mycobacterium tuberculosis chorismate mutase using chorismate substrate in dose response study by spectrophotometry).
T2 sequence (P9WIC1 whole entry): T1 sequence (whole entry)

Compared with `COc1cc(CCNc2c([N+](=O)[O-])cc(C(=O)O)cc2S(N)(=O)=O)cc(OC)c1`, `CC(C)(C)OC(=O)N1CCc2c(sc3ncn(-c4cccc(C=O)c4)c(=O)c23)C1` is higher in IC50: < 10 µM for the first, 23.9 µM for the second. The first is the more potent here.

`COc1cccc(-n2cnc3sc4c(c3c2=O)CCCC4)c1` gave an IC50 of 19.8 µM.
